Values after ≈ are worked out from the molar mass of the structure shown.
How the values were obtained:
Mus musculus [1] = assay: In Vivo evaluation for its effective dose against Streptococcus pneumoniae (030SJ6 EryRc); assay type: functional
Summary of the method: (§1)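 Male Charles River CD1 mice, 20-22 g, 10 per dose group, infected intraperitoneally with 0.5 mL diluted overnight broth culture (physiological buffer or 5% hog mucine) at 10-100 times the minimal lethal dose. Compound suspended in carboxymethylcellulose, 0.5 mL given orally immediately and 4 h postinfection. Survival followed 8-10 days; ED50 (unitary dose protecting 50% from death) by Litchfield-Wilcoxon probit method.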

Streptococcus sp [2] = assay: In vitro inhibitory activity against Streptococci EryRi (98)
Streptococcus pneumoniae [3] = assay: In vitro inhibitory activity against Streptococcus pneumoniae (032UC1); assay type: functional
Summary of the method: (§2)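 Two-fold agar dilution on Mueller-Hinton agar (pH 7.4). Inoculum from overnight plate cultures suspended in Mueller-Hinton broth, adjusted to 10^9 CFU/mL, diluted 1:200 and spotted by multipoint inoculator at about 10^4 CFU/spot. Plates incubated 37 °C for 20 h. MIC taken as lowest concentration with no visible growth.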

Mus musculus [4] = assay: In Vivo evaluation for its effective dose against Haemophilus influenzae (351GR1); assay type: functional; summary of the method: as §1
Staphylococcus aureus [5] = assay: In vitro inhibitory activity against Staphylococcus aureus (011UC4); assay type: functional; summary of the method: as §2
Mus musculus [6] = assay: In Vivo evaluation for its effective dose against Staphylococcus aureus (011UC4).; assay type: functional; summary of the method: as §1
Mus musculus [7] = assay: In Vivo evaluation for its effective dose against Streptococcus pneumoniae (030SJ1 EryRc); assay type: functional; summary of the method: as §1
Staphylococcus sp. [8] = assay: In vitro inhibitory activity against Staphylococci EryRi (65); assay type: functional
Mus musculus [9] = assay: In Vivo evaluation for its effective dose against Streptococcus pneumoniae (030RO1 EryRi); assay type: functional; summary of the method: as §1
Haemophilus [10] = assay: In vitro inhibitory activity against Haemophilus AmpS (43); assay type: functional
Enterococcus [11] = assay: In vitro inhibitory activity against enterococci EryRi (19); assay type: functional
Staphylococcus aureus [12] = assay: In vitro inhibitory activity against Staphylococcus aureus (EryRc 011CB20); assay type: functional; summary of the method: as §2
Mus musculus [13] = assay: In Vivo evaluation for its effective dose against Streptococcus pneumoniae (030Cr29 EryRc); assay type: functional; summary of the method: as §1
Mus musculus [14] = assay: In Vivo evaluation for its effective dose against Streptococcus pneumoniae (032UC1); assay type: functional; summary of the method: as §1
Escherichia coli = assay: In vitro inhibitory activity against Escherichia coli (250 UC5); assay type: functional; summary of the method: as §2
Mus musculus [15] = assay: In Vivo evaluation for its effective dose against Haemophilus influenzae (351RD7 AmpR beta (+)); assay type: functional; summary of the method: as §1
Streptococcus sp [16] = assay: In vitro inhibitory activity against Streptococci EryR (27)
[17] = In vitro inhibitory activity against Pneumococci PenR (65); assay type: functional
Haemophilus [18] = assay: In vitro inhibitory activity against Haemophilus AmpR (37); assay type: functional
Mus musculus [19] = assay: In Vivo evaluation for its effective dose against Streptococcus pyogenes (02A1UC1); assay type: functional; summary of the method: as §1
Mus musculus [20] = assay: In Vivo evaluation for its effective dose against Staphylococcus aureus (011GO25 EryRi.; assay type: functional; summary of the method: as §1
[21] = system: Staphylococcus epidermidis; assay: In vitro inhibitory activity against Staphylococcus epidermidis (EryRi 012GO11i); assay type: functional; summary of the method: as §2
[22] = In vitro inhibitory activity against Pneumococci EryRc (34); assay type: functional
Haemophilus influenzae [23] = assay: In vitro inhibitory activity against Haemophilus influenzae (351CB12); assay type: functional; summary of the method: as §2
Streptococcus pyogenes = assay: In vitro inhibitory activity against Streptococcus pyogenes (02A1UC1); assay type: functional; summary of the method: as §2
Haemophilus influenzae [24] = assay: In vitro inhibitory activity against Haemophilus influenzae (351HT3); assay type: functional; summary of the method: as §2
Mus musculus [25] = assay: In Vivo evaluation for its effective dose against Streptococcus pneumoniae (030MV2 EryRc); assay type: functional; summary of the method: as §1
Mus musculus [26] = assay: In Vivo evaluation for its effective dose against Haemophilus influenzae (351TO19 AmpR beta (-)); assay type: functional; summary of the method: as §1
Staphylococcus sp. [27] = assay: In vitro inhibitory activity against Staphylococci EryRc (13); assay type: functional
Streptococcus pneumoniae [28] = assay: In vitro inhibitory activity against Streptococcus pneumoniae (EryRi 030SJ5i); assay type: functional; summary of the method: as §2
Streptococcus pneumoniae [29] = assay: In vitro inhibitory activity against Streptococcus pneumoniae (EryRc 030SJ1); assay type: functional; summary of the method: as §2
Streptococcus sp [30] = assay: In vitro inhibitory activity against Streptococci EryR (27); remark: listed apart in the source
Staphylococcus aureus [31] = assay: In vitro inhibitory activity against Staphylococcus aureus (EryRi 011GO25i); assay type: functional; summary of the method: as §2
Streptococcus sp [32] = assay: In vitro inhibitory activity against Streptococci EryRi (98); remark: listed apart in the source
Streptococcus sp. [33] = assay: In vitro inhibitory activity against Streptococci EryR (27); assay type: functional
Streptococcus sp. [34] = assay: In vitro inhibitory activity against Streptococci EryRi (98); assay type: functional
Enterococcus [35] = assay: In vitro inhibitory activity against enterococci EryRc (13); assay type: functional
Staphylococcus sp. [36] = assay: In vitro inhibitory activity against Staphylococci EryRc (23); assay type: functional

## CC[C@H]1OC(=O)[C@H](C)[C@@H](O[C@H]2C[C@@](C)(OC)[C@@H](O)[C@H](C)O2)[C@H](C)[C@@H](O[C@@H]2O[C@H](C)C[C@H](N(C)C)[C@H]2O)[C@](C)(OC)C[C@@H](C)C(=O)[C@H](C)[C@@H](O)[C@]1(C)O [CLARITHROMYCIN]
Mus musculus [1]
  ED50: > 100 mg/kg
Streptococcus sp [2]
  MIC90: 40 µg/mL (≈ 53.5 µM)
Streptococcus pneumoniae [3]
  MIC: 0.04 µg/mL (≈ 0.0535 µM)
Mus musculus [4]
  ED50: 346 mg/kg
Staphylococcus aureus [5]
  MIC: 0.3 µg/mL (≈ 0.401 µM)
Mus musculus [6]
  ED50: 12.6 mg/kg
Mus musculus [7]
  ED50: > 100 mg/kg
Staphylococcus sp. [8]
  MIC50: 40 µg/mL (≈ 53.5 µM)
  MIC90: 40 µg/mL (≈ 53.5 µM)
Mus musculus [9]
  ED50: > 100 mg/kg
Haemophilus [10]
  MIC50: 1.2 µg/mL (≈ 1.6 µM)
  MIC90: 5 µg/mL (≈ 6.68 µM)
Enterococcus [11]
  MIC50: 1.2 µg/mL (≈ 1.6 µM)
  MIC90: 10 µg/mL (≈ 13.4 µM)
Staphylococcus aureus [12]
  MIC: 40 µg/mL (≈ 53.5 µM)
Mus musculus [13]
  ED50: > 100 mg/kg
Mus musculus [14]
  ED50: > 50 mg/kg
Escherichia coli
  MIC: 40 µg/mL (≈ 53.5 µM)
Mus musculus [15]
  ED50: 109 mg/kg
Streptococcus sp [16]
  MIC50: 1.2 µg/mL (≈ 1.6 µM)
[17]
  MIC50: 0.3 µg/mL (≈ 0.401 µM)
  MIC90: 40 µg/mL (≈ 53.5 µM)
Haemophilus [18]
  MIC50: 2.5 µg/mL (≈ 3.34 µM)
  MIC90: 10 µg/mL (≈ 13.4 µM)
Mus musculus [19]
  ED50: 16 mg/kg
Mus musculus [20]
  ED50: > 100 mg/kg
[21]
  MIC: 40 µg/mL (≈ 53.5 µM)
[22]
  MIC50: 40 µg/mL (≈ 53.5 µM)
  MIC90: 40 µg/mL (≈ 53.5 µM)
Haemophilus influenzae [23]
  MIC: 2.5 µg/mL (≈ 3.34 µM)
Streptococcus pyogenes
  MIC: 0.08 µg/mL (≈ 0.107 µM)
Haemophilus influenzae [24]
  MIC: 2.5 µg/mL (≈ 3.34 µM)
Mus musculus [25]
  ED50: > 100 mg/kg
Mus musculus [26]
  ED50: 600 mg/kg
Staphylococcus sp. [27]
  MIC50: 40 µg/mL (≈ 53.5 µM)
  MIC90: 40 µg/mL (≈ 53.5 µM)
Streptococcus pneumoniae [28]
  MIC: 40 µg/mL (≈ 53.5 µM)
Streptococcus pneumoniae [29]
  MIC: 40 µg/mL (≈ 53.5 µM)
Streptococcus sp [30]
  MIC90: 40 µg/mL (≈ 53.5 µM)
Staphylococcus aureus [31]
  MIC: 40 µg/mL (≈ 53.5 µM)
Streptococcus sp [32]
  MIC50: 40 µg/mL (≈ 53.5 µM)

## CC[C@H]1OC(=O)[C@H](C)[C@@H](O[C@H]2C[C@@](C)(OC)[C@@H](O)[C@H](C)O2)[C@H](C)[C@@H](O[C@@H]2O[C@H](C)C[C@H](N(C)C)[C@H]2O)[C@](C)(O)C[C@@H](C)C(=O)[C@H](C)[C@@H](O)[C@]1(C)O [ERYTHROMYCIN]
Mus musculus [1]
  ED50: > 100 mg/kg
Streptococcus pneumoniae [3]
  MIC: 0.08 µg/mL (≈ 0.109 µM)
Mus musculus [4]
  ED50: 346 mg/kg
Staphylococcus aureus [5]
  MIC: 0.3 µg/mL (≈ 0.409 µM)
Mus musculus [6]
  ED50: 57 mg/kg
Mus musculus [7]
  ED50: > 100 mg/kg
Staphylococcus sp. [8]
  MIC50: 40 µg/mL (≈ 54.5 µM)
  MIC90: 40 µg/mL (≈ 54.5 µM)
Mus musculus [9]
  ED50: > 100 mg/kg
Streptococcus sp. [33]
  MIC50: 5 µg/mL (≈ 6.81 µM)
  MIC90: 40 µg/mL (≈ 54.5 µM)
Streptococcus sp. [34]
  MIC50: 20 µg/mL (≈ 27.3 µM)
  MIC90: 40 µg/mL (≈ 54.5 µM)
Haemophilus [10]
  MIC50: 1.2 µg/mL (≈ 1.64 µM)
  MIC90: 5 µg/mL (≈ 6.81 µM)
Enterococcus [35]
  MIC50: 40 µg/mL (≈ 54.5 µM)
  MIC90: 40 µg/mL (≈ 54.5 µM)
Enterococcus [11]
  MIC50: 2.5 µg/mL (≈ 3.41 µM)
  MIC90: 10 µg/mL (≈ 13.6 µM)
Staphylococcus aureus [12]
  MIC: 40 µg/mL (≈ 54.5 µM)
Mus musculus [13]
  ED50: > 100 mg/kg
Mus musculus [14]
  ED50: 18.3 mg/kg
Escherichia coli
  MIC: 40 µg/mL (≈ 54.5 µM)
Mus musculus [15]
  ED50: 326 mg/kg
[17]
  MIC50: 0.6 µg/mL (≈ 0.818 µM)
  MIC90: 40 µg/mL (≈ 54.5 µM)
Haemophilus [18]
  MIC50: 1.2 µg/mL (≈ 1.64 µM)
  MIC90: 10 µg/mL (≈ 13.6 µM)
Mus musculus [19]
  ED50: 300 mg/kg
Mus musculus [20]
  ED50: > 100 mg/kg
[21]
  MIC: 40 µg/mL (≈ 54.5 µM)
[22]
  MIC50: 40 µg/mL (≈ 54.5 µM)
  MIC90: 40 µg/mL (≈ 54.5 µM)
Haemophilus influenzae [23]
  MIC: 2.5 µg/mL (≈ 3.41 µM)
Streptococcus pyogenes
  MIC: 0.08 µg/mL (≈ 0.109 µM)
Haemophilus influenzae [24]
  MIC: 2.5 µg/mL (≈ 3.41 µM)
Staphylococcus sp. [36]
  MIC50: 40 µg/mL (≈ 54.5 µM)
  MIC90: 40 µg/mL (≈ 54.5 µM)
Mus musculus [25]
  ED50: > 100 mg/kg
Mus musculus [26]
  ED50: 442 mg/kg
Streptococcus pneumoniae [28]
  MIC: 40 µg/mL (≈ 54.5 µM)
Streptococcus pneumoniae [29]
  MIC: 40 µg/mL (≈ 54.5 µM)
Staphylococcus aureus [31]
  MIC: 40 µg/mL (≈ 54.5 µM)
